According to publication PMC2585982 (Toxicology and applied pharmacology, 2008):

Legend:
[1] = molecular target: mCAR-LBD fused to the Gal4 DNA binding domain (Mus musculus, UniProt O35627); test: CAR transfection assay, Gal4-mCAR LBD fusion reporter in HepG2 cells; type: cell-based, murine; conditions: HepG2, 4 μM androstanol; 250 nM TC or 0.1–100 μM isopimpinellin, 24 h
[2] = molecular target: PXR LBD and SRC-1 RID (Mus musculus, UniProt O54915); test: Mammalian two-hybrid assay, Gal-SRC-1 RID + VP-L-PXR in CV-1 cells; type: cell-based; conditions: isopimpinellin 50 μM; PCN 10 μM; Figure 7A
Summary of the method: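 Mammalian two-hybrid in CV-1 cells co-transfected with Gal-SRC-1 RID and/or VP-L-PXR, plus MH100-tk-luc reporter and CMX-β-gal. Cells were exposed to compound or solvent control in medium for 18–24 h. Interaction was taken as luciferase activity normalised to β-gal activity; mean ± SD.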

[3] = tested on: P450; test: Liver microsomal P450 content after oral dosing of mice; type: in vivo; conditions: C57BL/6 mice, 100 mg/kg p.o. 3 days, vs corn oil
[4] = tested on: GSTμ; test: Western blot of liver cytosol, GSTμ protein expression; type: in vivo, mice; conditions: SENCAR mice, 35, 70, 150 mg/kg p.o.
[5] = tested on: NQO; test: Liver cytosolic NQO activity; type: in vivo, mice; conditions: female SENCAR mice, 35, 70, 150 mg/kg p.o. 4 days, vs corn oil
[6] = tested on: P450 1A1/1A2; conditions: mouse, in vivo
[7] = molecular target: T1, SXR (Homo sapiens, UniProt O75469); test: GAL-SXR reporter assay; type: cell-based
T1 sequence (O75469 146-433 limits assumed): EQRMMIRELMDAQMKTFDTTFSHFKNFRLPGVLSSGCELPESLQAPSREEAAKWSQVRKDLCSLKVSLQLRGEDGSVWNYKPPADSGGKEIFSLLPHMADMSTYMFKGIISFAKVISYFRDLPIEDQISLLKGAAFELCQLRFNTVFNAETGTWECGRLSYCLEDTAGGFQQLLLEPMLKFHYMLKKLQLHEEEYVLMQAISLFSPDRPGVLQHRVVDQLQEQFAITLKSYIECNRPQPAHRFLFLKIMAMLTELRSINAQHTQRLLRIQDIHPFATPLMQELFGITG

[8] = tested on: P450s 1A1/2; test: Liver microsomal P450 1A activity; type: in vivo, mice; conditions: mouse, in vivo
[9] = tested on: P450s 2B9/10; conditions: mice treated 3 consecutive days; ref Kleiner et al., 2001; cited from earlier work
[10] = tested on: GST (DCNB, GST μ); test: Liver cytosolic GST activity, DCNB as substrate, after oral dosing of mice; type: in vivo; conditions: C57BL/6 mice, 100 mg/kg p.o. 3 days, vs corn oil
[11] = tested on: GSTa1 mRNA; test: Northern blot of liver RNA, GSTa1 mRNA in CAR; type: in vivo, mice; conditions: isopimpinellin 150 mg/kg p.o. 24 h; TC 3 mg/kg i.p. 6 h
[12] = tested on: Cyp3a11 mRNA; test: Northern blot of liver RNA, Cyp3a11 mRNA in CAR; conditions: isopimpinellin 150 mg/kg p.o. 24 h, TC 3 mg/kg i.p. 6 h
[13] = tested on: GSTπ; test: Western blot of liver cytosol, GSTπ protein expression; type: in vivo; conditions: SENCAR mice, 35, 70, 150 mg/kg p.o.
[14] = molecular target: SXR (Homo sapiens, UniProt O75469); test: SXR-DR3 reporter assay; type: cell-based
Target sequence in this assay (O75469 whole entry, one chain of several): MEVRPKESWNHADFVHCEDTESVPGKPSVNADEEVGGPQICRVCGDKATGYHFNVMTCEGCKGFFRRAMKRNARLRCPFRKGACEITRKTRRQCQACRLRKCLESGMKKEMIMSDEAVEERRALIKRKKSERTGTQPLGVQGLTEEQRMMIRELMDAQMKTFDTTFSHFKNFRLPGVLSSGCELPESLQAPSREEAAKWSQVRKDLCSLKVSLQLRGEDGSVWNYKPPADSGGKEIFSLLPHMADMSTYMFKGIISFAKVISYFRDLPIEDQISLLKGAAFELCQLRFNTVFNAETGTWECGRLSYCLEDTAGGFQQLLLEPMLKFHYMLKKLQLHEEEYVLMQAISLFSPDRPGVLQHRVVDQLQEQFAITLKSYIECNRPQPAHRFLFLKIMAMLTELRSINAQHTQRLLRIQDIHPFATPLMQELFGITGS

[15] = tested on: P450 3A11; conditions: mouse, in vivo, po, 100 mg/kg
[16] = tested on: P450 3A11; test: Liver microsomal P450 3A activity; type: in vivo, mice; conditions: mouse, in vivo
[17] = molecular target: T2, PXR (Mus musculus, UniProt O54915); test: PXR-DR3 reporter assay; type: cell-based
T2 sequence (O54915 1-431): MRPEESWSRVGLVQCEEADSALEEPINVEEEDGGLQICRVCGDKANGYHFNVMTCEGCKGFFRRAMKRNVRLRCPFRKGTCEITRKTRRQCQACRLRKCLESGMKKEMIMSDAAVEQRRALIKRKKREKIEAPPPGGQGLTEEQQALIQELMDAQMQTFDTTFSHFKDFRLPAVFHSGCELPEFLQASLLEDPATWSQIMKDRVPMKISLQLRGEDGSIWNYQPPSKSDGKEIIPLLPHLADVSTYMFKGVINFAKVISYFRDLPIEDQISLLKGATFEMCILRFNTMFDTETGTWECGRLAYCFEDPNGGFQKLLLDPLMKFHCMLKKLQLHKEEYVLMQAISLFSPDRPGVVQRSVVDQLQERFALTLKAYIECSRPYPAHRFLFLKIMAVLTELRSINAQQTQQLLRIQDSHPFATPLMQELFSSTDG
T2 sequence (P19793 1-462 partner): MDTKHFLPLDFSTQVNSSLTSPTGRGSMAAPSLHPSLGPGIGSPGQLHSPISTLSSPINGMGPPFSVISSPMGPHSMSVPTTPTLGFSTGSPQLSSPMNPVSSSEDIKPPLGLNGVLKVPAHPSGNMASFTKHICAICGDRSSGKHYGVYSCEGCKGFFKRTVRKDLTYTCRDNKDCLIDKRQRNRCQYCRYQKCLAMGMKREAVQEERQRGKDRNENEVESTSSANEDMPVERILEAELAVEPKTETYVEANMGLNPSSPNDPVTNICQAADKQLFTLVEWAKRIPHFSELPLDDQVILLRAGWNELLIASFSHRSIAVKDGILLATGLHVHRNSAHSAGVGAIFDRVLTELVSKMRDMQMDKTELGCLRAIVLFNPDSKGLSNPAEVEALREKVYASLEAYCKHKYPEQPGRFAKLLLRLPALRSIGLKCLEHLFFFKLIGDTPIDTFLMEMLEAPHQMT

[18] = molecular target: SXR and SRC-1 RID (Homo sapiens, UniProt O75469); test: Mammalian two-hybrid assay, Gal-SRC-1 RID + VP-L-SXR in CV-1 cells; type: cell-based; conditions: isopimpinellin 50 μM, RIF 10 μM
Chain of SXR and SRC-1 RID (Q15788 570-780 partner limits assumed, one chain of several): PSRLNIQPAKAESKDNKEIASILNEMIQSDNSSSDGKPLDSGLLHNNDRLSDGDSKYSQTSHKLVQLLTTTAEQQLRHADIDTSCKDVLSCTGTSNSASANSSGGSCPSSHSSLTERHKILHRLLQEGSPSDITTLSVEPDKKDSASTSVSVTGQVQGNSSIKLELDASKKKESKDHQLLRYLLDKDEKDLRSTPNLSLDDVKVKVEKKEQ

Chain of PXR LBD and SRC-1 RID (Q15788 570-780 partner limits assumed, one chain of several): as above
Chain of mCAR-LBD fused to the Gal4 DNA binding domain (O35627 119-358 limits assumed): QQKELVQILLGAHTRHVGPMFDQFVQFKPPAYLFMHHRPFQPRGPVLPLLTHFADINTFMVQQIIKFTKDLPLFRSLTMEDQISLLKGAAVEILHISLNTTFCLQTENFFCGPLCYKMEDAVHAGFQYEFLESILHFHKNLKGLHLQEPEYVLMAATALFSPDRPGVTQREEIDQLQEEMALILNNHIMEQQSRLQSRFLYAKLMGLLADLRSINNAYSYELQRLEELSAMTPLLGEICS

Structure (SMILES): COc1c2ccoc2c(OC)c2oc(=O)ccc12 [isopimpinellin, 5,8-dimethoxypsoralen]
- Effect on the inhibitory effect of androstanol on Gal4 reporter expression (mCAR-LBD) [1]: counteracted
- Induced interaction of PXR LBD and SRC-1 RID compared to the control [2]: over 4 fold
- P450 content, liver microsomes [3]: increased
- Hepatic expression of GST μ protein, dose-response study [4]: no increase
- Liver cytosolic NQO activity, dose-response study [5]: increased at all doses
- P450 1A1/1A2 protein levels, dose-response study [6]: elevated
- P450 1A1/1A2 protein expression (western blot densitometry) ([6]; po, 100 mg/kg): increased
- EC50 [7]: ~35 µM
- Max (concentration to reach maximal effect), GAL-SXR ([7]; CV-1 cells, 18–24 h): 100,000 nM
- EC50 ([7]; ED50, GAL-SXR activation, CV-1 cells, 18–24 h, luciferase normalized by β-gal): 35.5 µM
- Concentration to reach maximal effect, times higher than RIF ([7]; GAL-SXR reporter system): 10 times
- P450 1 activity, liver microsomes, dose-response study [8]: significant increases
- Hepatic P450 2B9/10 activity at 1 h after the final dose [9]: no elevation
- Increase in hepatic P450 2B9/10 activity at 24 h after the final dose [9]: 100 fold
- GST activity using DCNB as a substrate, liver cytosol [10]: highest increase
- Increase in hepatic GSTa1 mRNA, female CAR(−/−) mice [11]: ~ 3 fold
- Increase in hepatic GSTa1 mRNA, male CAR(−/−) mice [11]: ~ 8 fold
- Increase in hepatic GSTa1 mRNA, male and female CAR(+/+) mice [11]: 10–11 fold
- Induction of hepatic Cyp3a11 mRNA, CAR(−/−) mice [12]: still observed
- Induction of hepatic Cyp3a11 mRNA, CAR(+/+) mice ([12]; male and female): ~ 4 fold
- Hepatic expression of GST π protein, dose-response study [13]: modest increase
- EC50 [14]: 39.8 µM
- Max (concentration to reach maximal effect), SXR-DR3 ([14]; CV-1 cells, full length SXR): 100,000 nM
- P450 3A11 protein expression (western blot densitometry) [15]: increased
- P450 3A activity, liver microsomes, dose-response study [16]: increased
- Increase in P450 3A activity (testosterone), liver microsomes ([16]; po, 100 mg/kg): 3–4 fold
- EC50 [17]: 15.8 µM
- Max (concentration to reach maximal effect), PXR-DR3 ([17]; CV-1 cells, full length PXR): 30,000 nM
- Induced interaction of receptor LBD and SRC-1 (Figure 7B) [18]: ~ 2 fold
